# Screens (PubChem BioAssay)
# Hits are enriched below; roughly 2.3% of the tested compounds scored in any of these assays.
# V1R ag counter: agonists of human V1a receptor, primary screen, counter-screen for OXTR agonist project, fluorescence, CHO-V1R cells; Vasopressin V1a receptor (Homo sapiens), P37288; Fluo-8 calcium fluorescence, agonist mode; 0% DMSO, 100% 3 nM vasopressin; activation, % at 3 µM; 0.25% of 320,000 active; AID 2797, 2010;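 active = activation above the mean activation of all tested compounds plus 3 SD, per screening run, cut at about 20% in these data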;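 also: signal is peak over basal fluorescence ratio across a 100 second FLIPR read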
# OXTR potentiator: human OXTR potentiators, primary screen, fluorescence, CHO-OTR cells, Fluo-8 calcium. Oxytocin receptor (Homo sapiens), P30559. Fluo-8 calcium fluorescence, potentiator mode; 0% = oxytocin EC15, 100% = EC100. activation, % at 3 µM. 0.061% of 320,000 active. AID 2445, 2010;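 active = activation above that plate's cutoff, the mean activation of tested compounds plus 3 SD, cut at about 6.6% in these data, passing the limit was not always enough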;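 also: 100% uses oxytocin at 75 nM as the full agonist control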
# Target sequence (P30559 whole entry, looked up): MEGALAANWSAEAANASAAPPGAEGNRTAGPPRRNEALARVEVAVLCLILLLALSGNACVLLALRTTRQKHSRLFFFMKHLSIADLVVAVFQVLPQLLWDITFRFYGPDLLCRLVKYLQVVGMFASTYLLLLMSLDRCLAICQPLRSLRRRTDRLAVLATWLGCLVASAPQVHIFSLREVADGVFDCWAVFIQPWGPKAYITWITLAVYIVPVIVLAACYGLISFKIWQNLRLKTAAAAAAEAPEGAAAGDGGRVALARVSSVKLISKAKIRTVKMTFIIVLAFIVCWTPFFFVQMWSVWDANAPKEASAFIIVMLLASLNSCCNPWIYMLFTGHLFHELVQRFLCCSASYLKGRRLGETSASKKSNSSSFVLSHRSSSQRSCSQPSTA
#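 System: human OTR in CHO cells / Also added: sub-maximal oxytocin, roughly EC15 / Control set: EC15 oxytocin low, 75 nM oxytocin high / Schedule: 6 min compound pre-incubation at room temperature, 100 s kinetic read / Compound: single-point 3.0 µM / Replication: singlicate / Technique: Fluo-8 calcium dye fluorescence / Read-out basis: % activation of max/min ratio relative to oxytocin controls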
# TAAR1 antagonist: human TAAR1 antagonists, primary screen, Fluo-8 calcium fluorescence, CHO RD-HGA16 cells. 1.5% of 360,000 active. inhibition, % at 3 µM. Trace amine-associated receptor 1 (Homo sapiens), Q96RJ0. antagonist. AID 624466, 2012;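 active = inhibition above a per-plate cutoff, the mean inhibition of test compounds on that plate plus 3 SD, cut at about 49% in these data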;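 also: 0% = DMSO plus EC80 beta-PEA response and 100% = DMSO alone without agonist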
#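 Material: RD-HGA16 CHO cells with stable hTAAR1 and Gα16; Dosing: single nominal final test compound concentration of 3 µM; Schedule: seeding 17-24 h prior, 75-min 37 °C, 30-min RT dye loading; Detection: kinetic Fluo-8 calcium fluorescence measurement; Measure: % inhibition from peak post-agonist over basal fluorescence ratio; Benchmarks: vehicle and agonist controls.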
# OXTR ag: human OXTR agonists, primary screen, fluorescence, CHO-OTR cells, Fluo-8 calcium | Oxytocin receptor (Homo sapiens), P30559 | Fluo-8 calcium fluorescence; normalized: DMSO 0%, oxytocin 100% | activation, % at 3 µM | 0.32% of 320,000 active | AID 2435, 2010;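 active = activation above the mean of all tested compounds plus 3 SD, cutoff set per screening run, cut at about 20% in these data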;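 also: peak over basal fluorescence ratio from a 100 s FLIPR kinetic read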
# TAAR1 ag: human TAAR1 agonists, primary screen, Fluo-8 calcium fluorescence, CHO RD-HGA16 cells; Trace amine-associated receptor 1 (Homo sapiens), Q96RJ0; vehicle wells 0%, saturating PEA agonist 100%; activation, % at 3 µM; 0.99% of 360,000 active;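 active = activation above the mean activation of all test compounds in the run plus 3 SD, cut at about 38% in these data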
#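 Test system: RD-HGA16 (CHO) cells co-expressing Gα16 and hTAAR1 | Doses: Single dose, 3 µM | Schedule: 17-24 h seeding, 75 min 37 °C dye, 30 min RT | Evaluation: % activation from peak over basal fluorescence ratio, DMSO-to-PEA scaled | Technique: Kinetic Fluo-8 calcium fluorescence | Benchmarks: Low control DMSO, high control PEA (EC100)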
# TAAR1 nonsel count: nonselective antagonists in TAAR1 counter-screen cells, counter-screen for hTAAR1 antagonist project, cell-based, fluorescence, calcium; shares compounds with TAAR1 antagonist; counterscreen cell line, antagonist mode; inhibition, % at 3 µM; 77% of 2,400 active; in the data active = inhibition above about 22%;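 also: CHO-Ga16 host cells stimulated with ATP at an EC80 level; 0% = agonist EC80 plus vehicle and 100% = vehicle without agonist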
# TAAR1 ant conf: human TAAR1 antagonists, retest of hits, confirmation, cell-based, fluorescence. shares compounds with TAAR1 antagonist. TAAR1-expressing cells, fluorescence antagonist read-out. inhibition, % at 3 µM. 40% of 2,400 active. AID 651785, 2012; in the data active = inhibition above about 49%;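 also: CHO-Ga16 host cells challenged with agonist PEA near its EC80; 0% = agonist at EC80 plus vehicle and 100% = vehicle with no agonist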
# Ga16 nonsel ag: calcium activation in Ga16-expressing cells, counter-screen for TAAR1 antagonist project, cell-based, fluorescence. shares compounds with TAAR1 antagonist. agonist counterscreen. activation, % at 3 µM. 18% of 2,400 active. AID 651953, 2012; in the data active = activation above about 12%;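 also: 0% = vehicle wells and 100% = saturating stimulus response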
# TAAR1 ag counter: TAAR1 activation by candidate antagonists – cell-based, fluorescence, counter-screen for TAAR1 antagonist project | AID 651955, 2012 | hTAAR1 cell line, agonist mode | shares compounds with TAAR1 antagonist | activation, % at 3 µM | 2% of 2,400 active; in the data active = activation above about 37%;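 also: CHO cells stably expressing TAAR1 with calcium dye readout; 0% = DMSO vehicle and 100% = full agonist response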
# Starred values were filed as active, the others as inactive; x = no result shown.
SMILES,V1R ag counter,OXTR potentiator,TAAR1 antagonist,OXTR ag,TAAR1 ag,TAAR1 nonsel count,TAAR1 ant conf,Ga16 nonsel ag,TAAR1 ag counter
c1cc(-c2cc3nc(NC4CCCCC4)ccn3n2)ccc1OCCN1CCOCC1,x,x,61*,x,16,24*,42,11,18
CC(C(=O)NC1CCCC1)N(Cc1ccco1)C(=O)c1snc(C(=O)NC2CCCC2)c1N (configuration not stated),-1,-5,8,-3,7,x,x,x,x
O=C(C[C@@H]1C/C=C\C[C@H](Cc2ccc(F)cc2)C(=O)OC[C@H]2CCCN2C1=O)N[C@H](CO)Cc1ccccc1,0,-2,61*,2,21,23*,33,5,1
CSc1ccccc1C(=O)NCc1ccc(C)cc1,0,5,104*,0,-2,8,11,0,3
CCOC(=O)C(CNc1ccc(O)cc1)NC(=O)c1ccccc1 (configuration not stated),x,x,16,x,1,x,x,x,x
COc1cccc2cc(CC(=O)c3cc(C)ccc3C)c(=O)oc12,1,-9,58*,0,10,29*,49*,6,4
CN(Cc1cn(Cc2cccc(Cl)c2)nn1)C1CN(Cc2cn(Cc3cccc(Cl)c3)nn2)S(=O)(=O)C1 (configuration not stated),x,x,14,x,3,x,x,x,x
O=[N+]([O-])c1cc(-c2ccc(/C=N\n3cnnc3)o2)cc([N+](=O)[O-])c1,0,-5,-2,0,-1,x,x,x,x
O=C(CC(=O)c1ccccc1)Nc1cc([N+](=O)[O-])ccc1Cl,4,-8,77*,2,20,35*,55*,11,11
Cc1cc(N2CCN(C(=O)OC(C)(C)C)C[C@H]2C)ccc1Br,x,x,-14,x,1,x,x,x,x
C[C@@H]1ON(C)[C@H]2C[C@H]3c4[nH]c5cccc(-c6ccccc6)c5c4CCN3C[C@@H]12,x,x,-24,x,2,x,x,x,x
O=C1NC(c2ccccc2)(c2ccccc2)C(=O)N1CNc1ccccn1,x,x,-9,x,0,x,x,x,x
O=c1c2cc(Br)ccc2nc(-c2ccc(Cl)cc2)n1O,1,-1,-13,1,6,x,x,x,x
CC(=O)c1c(C)[nH]c(C(=O)OCc2ccccc2)c1C,6,-12,10,4,9,x,x,x,x
O=C(CN1CCN(Cc2ccc3c(c2)OCO3)CC1)Nc1ccc2c(c1)OCO2,1,2,-11,1,18,x,x,x,x
COCc1cc(=O)[nH]c(-c2ccccc2OC(F)(F)F)n1,-1,4,-42,1,5,x,x,x,x
COc1ccc(NC(=O)CNC(=O)c2nn(-c3ccc(OC)c(Cl)c3)c(=O)c3ccccc23)c(OC)c1,4,-11,61*,-1,10,24*,49*,6,7
Cc1ccc(NC(=O)c2ccccc2OCC(=O)Nc2ccccc2F)cc1S(=O)(=O)N(C)C,3,-11,68*,1,26,34*,52*,10,6
C/C(=N\NC(=O)C1(C)CC1(Br)Br)c1cccc(NC(=O)c2ccc(C)o2)c1 (configuration not stated),1,-14,85*,2,13,26*,73*,11,39*
